Data published in publication PMC9476207 (ACS Omega, 2022).

Experiments:
Assay in all cases: NCI-60 single-dose antiproliferative screen
Type in all cases: cell-based
MDA-MB-231 ATCC = conditions: Homo sapiens, MDA-MB-231, 48 h, read-out: growth percent
Outline: (§1)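 NCI-60 protocol. Lines were grown in RPMI 1640 with 5% FBS and 2 mM L-glutamine, plated and incubated 24 h at 37 °C; time-zero plates were TCA-fixed. The test compound was dissolved in DMSO, diluted in medium with 50 μg/mL gentamicin and given once at a final 10^-5 M (DMSO control) for 48 h. Cells were fixed with cold TCA (1 h, 4 °C) and stained with 0.4% SRB in 1% acetic acid for 10 min. Dye was dissolved in 10 mM Trizma base and read at 515 nm. Growth percent was calculated from time-zero, test and control ODs.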

NCI-H322M = conditions: Homo sapiens, 48 h, read-out: growth percent
Outline: as §1

HCC-2998 = conditions: Homo sapiens, HCC 2998, 48 h, read-out: growth percent
Outline: as §1

MDA-MB-435 = conditions: Homo sapiens, MDA-MB-435, 48 h, read-out: growth percent
Outline: as §1

MOLT-4 = conditions: Homo sapiens, MOLT-4, 48 h, read-out: growth percent
Outline: as §1

U251 = conditions: Homo sapiens, U-251, 48 h, read-out: growth percent
Outline: (§2)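 Cells grown in RPMI 1640 with 5% FBS and 2 mM L-glutamine, plated and held 24 h at 37 °C; time-zero plates TCA-fixed. DMSO stocks were diluted in gentamicin-containing medium to a final 10^-5 M, with a DMSO-only control. Exposure 48 h, 5% CO2. Adherent cells TCA-fixed 1 h at 4 °C, stained with 0.4% SRB, solubilised in 10 mM Trizma base, read at 515 nm. Growth percent derived from ODtzero, ODtest and ODctrl.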

HS 578T = conditions: Homo sapiens, 48 h, read-out: growth percent
Outline: as §1

MDA-MB-468 = conditions: Homo sapiens, MDA-MB-468, 48 h, read-out: growth percent
Outline: as §1

CAKI-1 = conditions: Homo sapiens, CAKI-1, 48 h, read-out: growth percent
Outline: as §1

MALME-3M = conditions: Homo sapiens, 48 h, read-out: growth percent
Outline: as §1

SN12C = conditions: Homo sapiens, 48 h, read-out: growth percent
Outline: as §2

HOP-92 = conditions: Homo sapiens, HOP-92, 48 h, read-out: growth percent
Outline: as §1

K-562 = conditions: Homo sapiens, K562, 48 h, read-out: growth percent
Outline: as §1

SK-MEL-28 = conditions: Homo sapiens, SK-MEL-28, 48 h, read-out: growth percent
Outline: as §2

HCT-15 = conditions: Homo sapiens, HCT-15, 48 h, read-out: growth percent
Outline: as §1

SK-OV-3 = conditions: Homo sapiens, SK-OV-3, 48 h, read-out: growth percent
Outline: as §2

SR = conditions: Homo sapiens, 48 h, read-out: growth percent
Outline: as §2

UO-31 = conditions: Homo sapiens, UO-31, 48 h, read-out: growth percent
Outline: as §2

HOP-62 = conditions: Homo sapiens, HOP-62, 48 h, read-out: growth percent
Outline: as §1

KM12 = conditions: Homo sapiens, KM12, 48 h, read-out: growth percent
Outline: as §1

OVCAR-3 = conditions: Homo sapiens, OVCAR-3, 48 h, read-out: growth percent
Outline: as §1

SK-MEL-2 = conditions: Homo sapiens, SK-MEL-2, 48 h, read-out: growth percent
Outline: as §2

OVCAR-4 = conditions: Homo sapiens, OVCAR-4, 48 h, read-out: growth percent
Outline: as §1

RPMI-8226 = conditions: Homo sapiens, RPMI-8226, 48 h, read-out: growth percent
Outline: as §1

NCI-H522 = conditions: Homo sapiens, NCI-H522, 48 h, read-out: growth percent
Outline: as §1

A549/ATCC = conditions: Homo sapiens, A549, 48 h, read-out: growth percent
Outline: as §1

UACC-62 = conditions: Homo sapiens, UACC-62, 48 h, read-out: growth percent
Outline: as §2

LOX IMVI = conditions: Homo sapiens, 48 h, read-out: growth percent
Outline: as §1

RXF 393 = conditions: Homo sapiens, RXF 393, 48 h, read-out: growth percent
Outline: as §1

SF-268 = conditions: Homo sapiens, SF-268, 48 h, read-out: growth percent
Outline: as §1

OVCAR-5 = conditions: Homo sapiens, OVCAR-5, 48 h, read-out: growth percent
Outline: as §1

NCI-H460 = conditions: Homo sapiens, NCI-H460, 48 h, read-out: growth percent
Outline: as §1

SK-MEL-5 = conditions: Homo sapiens, SK-MEL-5, 48 h, read-out: growth percent
Outline: as §2

SF-295 = conditions: Homo sapiens, SF-295, 48 h, read-out: growth percent
Outline: as §1

NCI/ADR-RES = conditions: Homo sapiens, 48 h, read-out: growth percent
Outline: as §1

SW-620 = conditions: Homo sapiens, SW-620, 48 h, read-out: growth percent
Outline: as §2

SMILES	activity at 10 µM (MDA-MB-231 ATCC)	activity at 10 µM (NCI-H322M)	activity at 10 µM (HCC-2998)	activity at 10 µM (MDA-MB-435)	activity at 10 µM (MOLT-4)	activity at 10 µM (U251)	activity at 10 µM (HS 578T)	activity at 10 µM (MDA-MB-468)	activity at 10 µM (CAKI-1)	activity at 10 µM (MALME-3M)	activity at 10 µM (SN12C)	activity at 10 µM (HOP-92)	activity at 10 µM (K-562)	activity at 10 µM (SK-MEL-28)	activity at 10 µM (HCT-15)	activity at 10 µM (SK-OV-3)	activity at 10 µM (SR)	activity at 10 µM (UO-31)	activity at 10 µM (HOP-62)	activity at 10 µM (KM12)	other results
COc1cc(CNC(=O)CCCC/C=C/C(C)C)ccc1OCc1cn(-c2ccccc2Cl)nn1 [14c, (E)-N-(4-((1-(2-Chlorophenyl)-1H-1,2,3-triazol-4-yl)methoxy)-3-methoxybenzyl)-8-methylnon-6-enamide]	80.8%	89.4%	110%	103%	81%	85.7%	97.2%	88.2%	93.4%	107%	94.5%	80.1%	76.8%	106%	94.1%	91.3%	68.5%	75.2%	82%	97.7%	activity at 10 µM (OVCAR-3): 101%; activity at 10 µM (SK-MEL-2): 91%; activity at 10 µM (OVCAR-4): 87.9%; activity at 10 µM (RPMI-8226): 75.5%; activity at 10 µM (NCI-H522): 64.5%; activity at 10 µM (A549/ATCC): 84.3%; activity at 10 µM (UACC-62): 73.3%; activity at 10 µM (LOX IMVI): 89.9%; activity at 10 µM (RXF 393): 105%; activity at 10 µM (SF-268): 87.8%; activity at 10 µM (OVCAR-5): 104%; activity at 10 µM (NCI-H460): 101%; activity at 10 µM (SK-MEL-5): 89.8%; activity at 10 µM (SF-295): 99.4%; activity at 10 µM (NCI/ADR-RES): 92%; activity at 10 µM (SW-620): 100%
COc1cc(CNC(=O)CCCC/C=C/C(C)C)ccc1OCc1cn(-c2ccc(C(F)(F)F)cc2)nn1 [14g, (E)-N-(3-Methoxy-4-((1-(4-(trifluoromethyl)phenyl)-1H-1,2,3-triazol-4-yl)methoxy)benzyl)-8-methylnon-6-enamide]	75.2%	96.2%	94.8%	107%	80.3%	46.7%	70.7%	70.2%	85.8%	99.7%	65.6%	13.8%	76.3%	107%	59.7%	91.3%	70.4%	92.8%	64.6%	81.2%	activity at 10 µM (OVCAR-3): 107%; activity at 10 µM (SK-MEL-2): 95.1%; activity at 10 µM (OVCAR-4): 98.6%; activity at 10 µM (RPMI-8226): 53.4%; activity at 10 µM (NCI-H522): 75.6%; activity at 10 µM (A549/ATCC): 49%; activity at 10 µM (UACC-62): 84.3%; activity at 10 µM (LOX IMVI): 60.3%; activity at 10 µM (RXF 393): 90.2%; activity at 10 µM (SF-268): 87.8%; activity at 10 µM (OVCAR-5): 96.6%; activity at 10 µM (NCI-H460): 16.7%; activity at 10 µM (SK-MEL-5): 97.1%; activity at 10 µM (SF-295): 90.9%; activity at 10 µM (NCI/ADR-RES): 48.2%; activity at 10 µM (SW-620): 41.3%
COc1cc(CNC(=O)C[C@H](C)CCC=C(C)C)ccc1OCc1cn(-c2ccc(Cl)cc2)nn1 [18b, (R)-N-(4-((1-(4-Chlorophenyl)-1H-1,2,3-triazol-4-yl)methoxy)-3-methoxybenzyl)-3,7-dimethyloct-6-enamide]	59.6%	83.5%	75.9%	84.9%	71.7%	57.7%	71.4%	41.3%	45.9%	68.3%	67.7%	53%	53.5%	87%	65.3%	72.1%	65.8%	62.5%	61.5%	87.7%	activity at 10 µM (OVCAR-3): 82.3%; activity at 10 µM (SK-MEL-2): 83.6%; activity at 10 µM (OVCAR-4): 52.7%; activity at 10 µM (RPMI-8226): 75.3%; activity at 10 µM (NCI-H522): 62.9%; activity at 10 µM (A549/ATCC): 57.1%; activity at 10 µM (UACC-62): 65.7%; activity at 10 µM (LOX IMVI): 59.7%; activity at 10 µM (RXF 393): 56.1%; activity at 10 µM (SF-268): 95.4%; activity at 10 µM (OVCAR-5): 80.7%; activity at 10 µM (NCI-H460): 65%; activity at 10 µM (SK-MEL-5): 62.8%; activity at 10 µM (SF-295): 55.5%; activity at 10 µM (NCI/ADR-RES): 48%; activity at 10 µM (SW-620): 76.8%
COc1cc(CNC(=O)CCCC/C=C/C(C)C)ccc1OCc1cn(-c2ccc(C#N)cc2)nn1 [14j, (E)-N-(4-((1-(4-Cyanophenyl)-1H-1,2,3-triazol-4-yl)methoxy)-3-methoxybenzyl)-8-methylnon-6-enamide]	90.8%	95.3%	94.5%	108%	88.4%	91.2%	95%	74.9%	74.6%	102%	98.3%	80.5%	75.4%	105%	83.5%	88.2%	76.3%	112%	103%	91.5%	activity at 10 µM (OVCAR-3): 109%; activity at 10 µM (SK-MEL-2): 98.4%; activity at 10 µM (OVCAR-4): 94.9%; activity at 10 µM (RPMI-8226): 65.4%; activity at 10 µM (NCI-H522): 88.2%; activity at 10 µM (A549/ATCC): 84.8%; activity at 10 µM (UACC-62): 81.8%; activity at 10 µM (LOX IMVI): 78.2%; activity at 10 µM (RXF 393): 90.8%; activity at 10 µM (SF-268): 90.9%; activity at 10 µM (OVCAR-5): 95.3%; activity at 10 µM (NCI-H460): 93%; activity at 10 µM (SK-MEL-5): 87%; activity at 10 µM (SF-295): 102%; activity at 10 µM (NCI/ADR-RES): 79.7%; activity at 10 µM (SW-620): 98%
